Assay results gathered from unrelated publications.
Lines come from different studies, so protocols differ.
Target: Glycogen synthase kinase-3 alpha (GSK3A, Homo sapiens, UniProt P49840)

| SMILES | read-out | mode | technique | cells | concentration | measurement | result |
| --- | --- | --- | --- | --- | --- | --- | --- |
| CS(=O)(=O)N1CCCC(NC(=O)[C@H](CCC2CCCCC2)NC(=O)c2ccc(CNc3ncnc4c3nnn4-c3ccccc3)cc2)C1 (stereo partly drawn) | cell-free assay | – | competition with immobilised ligand | – | 0.1 µM | remaining binding | 100% |
| O=C1Nc2ccc(Cl)cc2C1=Cc1cc(Cl)c(O)c(Cl)c1 | cell-free assay | – | – | – | 0.5 µM | remaining signal | 76.1% |
| Nc1c(C(=O)NCc2ccc(C(=O)NCCCC3CCCCC3)cc2)cnn1-c1ccccc1 | cell-free assay | – | competition with immobilised ligand | – | 0.1 µM | remaining binding | 100% |
| COc1cc2ncnc(Nc3ccc(F)c(Cl)c3)c2cc1OCCCN1CCOCC1 | cell-free assay | – | – | – | 0.5 µM | remaining signal | 99.7% |
| Cc1ccc(NC(=O)c2ccc(C)c(C(F)(F)F)c2)cc1C#Cc1nn(C2CCC(O)CC2)c2ncnc(N)c12 (stereo not drawn) | cell-free assay | inhibitor | – | – | 10 µM | remaining signal | 79% |
| CC(C)(O)[C@H]1CC[C@H](Nc2ccc3ncc(-c4cccc(C(F)(F)F)c4)n3n2)CC1 | enzyme activity | inhibitor | – | – | 1 µM | remaining activity | 90% |
| Cn1cnc(Br)c1C1=CN(c2ncnc3[nH]cnc23)CCS1 | enzyme activity | inhibitor | radiometric | – | 50 nM | inhibition | 14.8% |
| CN([C@@H]1CCc2c(CC(=O)O)c3cc(S(C)(=O)=O)ccc3n2C1)S(=O)(=O)c1ccc(F)cc1 | cell-free assay | – | competition with immobilised ligand | – | 1 µM | remaining binding | 100% |
| c1ccc(CNc2nc(N3CCOc4ccccc43)nc3c2CCCC3)cc1 | target engagement in cells | inhibitor | chemoproteomics | – | 20 mM | inhibition | 0% |
| Nc1nc(Nc2ccc(S(N)(=O)=O)cc2)sc1C(=O)c1ccccc1[N+](=O)[O-] | enzyme activity | inhibitor | – | – | 0.1 µM | inhibition | 73 to 75% |
| CCCOc1ccc(OC)c(F)c1C(=O)c1ccc(C(=O)N[C@@H]2CNC[C@H]2NC(=O)c2ccc3[nH]ncc3c2)cc1 | enzyme activity | inhibitor | – | – | 10 µM | remaining activity | 89% |
| COc1cc2ncnc(Nc3ccc(Oc4ccccc4)c(C)c3C)c2cc1OC | enzyme activity | inhibitor | – | – | 1 µM | inhibition | 2% |
| CNc1cc(Oc2cc(C(=O)Nc3cc(N4CCN(C)CC4)cc(C(F)(F)F)c3)ccc2C)ncn1 | target engagement in cells | inhibitor | chemoproteomics | Huh-7 | 1 µM | inhibition | -23.9% |
| O=C1NC(=O)c2cc(Nc3ccc(F)cc3)c(Nc3ccc(F)cc3)cc21 | cell-free assay | inhibitor | – | – | 0.5 µM | remaining signal | 88.2% |
| Cc1ccc(Nc2nccc(N(C)c3ccc4c(C)n(C)nc4c3)n2)cc1S(N)(=O)=O | enzyme activity | inhibitor | – | – | 0.3 µM | inhibition | -12% |
| CC/C(=N\NC(=O)NCc1cccc(O)c1)c1ccc(O)c(C)c1O | enzyme activity | inhibitor | – | – | 0.1 µM | inhibition | 2.8% |
| CCN(CC)CCNC(=O)c1c(C)[nH]c(/C=C2\C(=O)Nc3ccc(F)cc32)c1C | enzyme activity | inhibitor | – | – | 10 µM | inhibition | 36% |
| CO[C@@H](C)c1c(Nc2ccc([C@@H](N(C)C(=O)C3CCS(=O)(=O)CC3)C(F)(F)F)cc2)cnc2cc(Cl)nn12 | cell-free assay | – | competition with immobilised ligand | – | 1 µM | remaining binding | 94% |
| CC(C)(C)c1nc2c(s1)c1nc(N)ncc1c1ccc(NS(=O)(=O)c3c(F)cccc3F)c(F)c12 | enzyme activity | inhibitor | radiometric | – | 1 µM | remaining activity | 88% |
| Cc1c(NC(=O)c2cc(C(N)=O)nc3cc(F)ccc23)c(C(F)(F)F)nn1Cc1ccc(C(C)(C)C)cc1 | cell-free assay | – | competition with immobilised ligand | – | 1 µM | remaining binding | 98% |
| CCCCNc1ncc2c(-c3ccc(F)cc3)nn(C[C@H]3CC[C@H](N)CC3)c2n1 | target engagement in cells | inhibitor | chemoproteomics | – | 20 mM | inhibition | 6% |
| Cc1c[nH]c2nccc(Oc3c(F)cc(Nc4cc(Cl)nc(N)n4)cc3F)c12 | cell-free assay | – | competition with immobilised ligand | – | 0.1 µM | remaining binding | 95% |
| O=C(Nc1cnn(-c2csc(C(=O)NC3COC3)c2)c1)Nc1ccccc1Cl | enzyme activity | inhibitor | – | – | 5 µM | remaining activity | 97.4% |
| O=C(Nc1cnc(Oc2ccc(F)cc2)nc1)N1CCc2ncccc2[C@@H]1c1ccc(F)cc1 | cell-free assay | – | competition with immobilised ligand | – | 1 µM | remaining binding | 93% |
| N#CCCc1ccc2c(c1)-c1[nH]c3ccc([N+](=O)[O-])cc3c1CC(=O)N2 | cell-free assay | – | – | – | 0.5 µM | remaining signal | 0.804% |
| O=C(N[C@H]1CCCCC/C=C\C2C[C@@]2(C(=O)O)NC(=O)[C@@H]2C[C@@H](Oc3ccncc3)CN2C1=O)OC1CCCC1 (stereo partly drawn) | cell-free assay | – | competition with immobilised ligand | – | 1 µM | remaining binding | 100% |
| CCN(CC)c1ccc(C2=NNC(=O)CC2C)cc1[N+](=O)[O-] (stereo not drawn) | enzyme activity | inhibitor | – | – | 10 µM | remaining activity | 89% |
